Results published in article PMC9301635 (ACS Omega, 2022).
Like-named read-outs stand apart in the source and are kept apart here.

Key:
ovine COX-1 = target: T1, ovine COX-1 (Ovis aries, UniProt P05979); test: COX Fluorescent Inhibitor Screening Assay Kit; assay type: biochemical; conditions: for % inhibition @ 100 μM COX-1: 100 μM compound
T1 sequence (P05979 25-600): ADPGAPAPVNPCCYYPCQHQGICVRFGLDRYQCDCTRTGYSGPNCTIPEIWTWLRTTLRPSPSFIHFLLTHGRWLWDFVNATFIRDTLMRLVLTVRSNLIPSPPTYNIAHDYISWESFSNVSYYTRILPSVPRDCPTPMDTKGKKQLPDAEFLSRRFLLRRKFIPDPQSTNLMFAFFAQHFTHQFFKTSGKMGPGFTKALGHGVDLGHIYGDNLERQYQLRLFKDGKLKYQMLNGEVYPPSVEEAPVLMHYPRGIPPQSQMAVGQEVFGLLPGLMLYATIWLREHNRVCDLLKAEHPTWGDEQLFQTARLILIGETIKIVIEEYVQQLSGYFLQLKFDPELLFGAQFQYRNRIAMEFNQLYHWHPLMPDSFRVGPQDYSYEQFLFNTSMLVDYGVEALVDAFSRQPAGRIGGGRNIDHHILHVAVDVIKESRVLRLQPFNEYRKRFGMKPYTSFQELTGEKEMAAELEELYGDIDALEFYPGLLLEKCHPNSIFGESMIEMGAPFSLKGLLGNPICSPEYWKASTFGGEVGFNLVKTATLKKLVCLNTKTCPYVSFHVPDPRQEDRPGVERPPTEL

human COX-2 = target: T2, human COX-2 (Homo sapiens, UniProt P35354); test: biochemical; assay type: biochemical; conditions: for % inhibition @ 100 μM COX-2: 100 μM compound
T2 sequence (P35354 18-604): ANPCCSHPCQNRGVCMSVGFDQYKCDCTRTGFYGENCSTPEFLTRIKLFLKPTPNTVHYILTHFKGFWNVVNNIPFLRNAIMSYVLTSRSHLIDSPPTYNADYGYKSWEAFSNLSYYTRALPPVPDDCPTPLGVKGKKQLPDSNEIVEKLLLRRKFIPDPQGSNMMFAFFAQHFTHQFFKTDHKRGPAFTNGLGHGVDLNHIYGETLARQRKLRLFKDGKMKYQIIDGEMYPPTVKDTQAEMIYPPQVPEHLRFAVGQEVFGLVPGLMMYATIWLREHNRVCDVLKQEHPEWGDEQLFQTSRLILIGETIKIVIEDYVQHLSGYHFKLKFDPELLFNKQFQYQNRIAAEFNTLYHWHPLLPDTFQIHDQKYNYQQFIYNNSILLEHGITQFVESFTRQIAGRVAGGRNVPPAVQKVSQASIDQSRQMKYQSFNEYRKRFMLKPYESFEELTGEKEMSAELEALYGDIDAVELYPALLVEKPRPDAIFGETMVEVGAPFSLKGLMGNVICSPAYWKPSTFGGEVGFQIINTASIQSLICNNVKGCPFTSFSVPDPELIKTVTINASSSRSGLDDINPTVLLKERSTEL

CT26 [1] = test: MTT viability test, CT26; assay type: cell-based, mouse; conditions: read-out: IC50 CT26 MTT
In short: (§1)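 Cells were grown in RPMI-1640 with 10% FCS and antibiotics at 37 °C, 5% CO2. Seeding per well was CT26 4 × 10^3, HT-29 1.5 × 10^4, SW480 3 × 10^3 and HCT116 5 × 10^3, with overnight adherence. Test compound came from a 200 mM DMSO stock (≤0.1% DMSO final) and was applied at 0–200 μM for 72 h. Viability was read by MTT or crystal violet, in triplicate.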

CT26 [2] = test: Crystal violet; assay type: cell-based, mouse; conditions: read-out: IC50 CT26 CV
In short: as §1

HT29 [3] = test: MTT viability test, HT29; assay type: cell-based, human; conditions: read-out: IC50 HT29 MTT
In short: as §1

HT29 [4] = test: Crystal violet; assay type: cell-based, human; conditions: read-out: IC50 HT29 CV
In short: as §1

SW480 [5] = test: MTT viability test, SW480; assay type: cell-based, human; conditions: read-out: IC50 SW480 MTT
In short: as §1

SW480 [6] = test: Crystal violet; assay type: cell-based, human; conditions: read-out: IC50 SW480 CV
In short: as §1

HCT116 [7] = test: MTT viability test, HCT116; assay type: cell-based, human; conditions: read-out: IC50 HCT116 MTT
In short: as §1

HCT116 [8] = test: Crystal violet; assay type: cell-based, human; conditions: read-out: IC50 HCT116 CV
In short: as §1

HCT116 cells [9] = test: Caspase activation, ApoStat flow cytometry, HCT116; assay type: cell-based, human; conditions: IC50 dose, 72 h, fluorescence-labeled pan-caspase inhibitor
In short: (§2)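 Seeding in six-well plates was HCT116 2 × 10^5/well and SW480 1.5 × 10^5/well. Cells were exposed to test compound (DMSO vehicle, ≤0.1%) for 72 h. They were then stained with the FITC-labelled pan-caspase inhibitor ApoStat according to the manufacturer's protocol. The percentage of caspase-active cells was measured by flow cytometry. Data are representative of three independent experiments.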

SW480 cells [10] = test: Caspase activation, ApoStat flow cytometry, SW480; assay type: cell-based, human; conditions: IC50 dose, 72 h, fluorescence-labeled pan-caspase inhibitor
In short: as §2

COX-1 = conditions: read-out: IC50(COX-1) literature value; in blood; cited from earlier work
[11] = tested on: human breast, bladder, and non-small lung cancer cell lines; conditions: read-out: cytotoxic potential; literature data; cited from earlier work
HCT116 cells [12] = test: Cell proliferation, CFSE flow cytometry, HCT116; assay type: cell-based, human; conditions: HCT116, IC50 dose, 72 h
In short: (§3)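 HCT116 (2 × 10^5/well) or SW480 (1.5 × 10^5/well) cells were prelabelled with 1 μM CFSE in six-well plates. They were then exposed to test compound in culture medium (≤0.1% DMSO) for 72 h. CFSE dilution was measured by flow cytometry. Data are representative of three independent experiments.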

SW480 cells [13] = test: Cell proliferation, CFSE flow cytometry, SW480; assay type: cell-based, human; conditions: SW480, IC50 dose, 72 h
In short: as §3

HCT116 cells [14] = test: ROS/RNS production, DHR flow cytometry, HCT116; assay type: cell-based, human; conditions: HCT116, IC50 dose, 72 h
In short: (§4)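 HCT116 (2 × 10^5/well) and SW480 (1.5 × 10^5/well) cells in six-well plates were treated with test compound for 72 h. Treatment was in culture medium containing 1 μM dihydrorhodamine 123 (≤0.1% DMSO). Intracellular ROS/RNS was measured as fluorescence by flow cytometry. Data are representative of three independent experiments.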

SW480 cells [15] = test: ROS/RNS production, DHR flow cytometry, SW480; assay type: cell-based, human; conditions: SW480, IC50 dose, 72 h
In short: as §4

| IC50 (CT26 [1]; 72 h, COX-2 +) [µM] | IC50 (CT26 [2]; 72 h, COX-2 +) [µM] | IC50 (HT29 [3]; 72 h, COX-2 +) [µM] | IC50 (HT29 [4]; 72 h, COX-2 +) [µM] | IC50 (SW480 [5]; 72 h, COX-2 –) [µM] | IC50 (SW480 [6]; 72 h, COX-2 –) [µM] | IC50 (HCT116 [7]; 72 h, COX-2 –) [µM] | IC50 (HCT116 [8]; 72 h, COX-2 –) [µM] | % inhibition @ 100 μM COX-1 (ovine COX-1; no BSA) [%] | % inhibition @ 100 μM COX-2 (human COX-2; no BSA) [%] | Compound | caspase activation, % HCT116 cells (HCT116 cells [9]) [%] | caspase activation, % SW480 cells (SW480 cells [10]) [%] | other results |
| --- | --- | --- | --- | --- | --- | --- | --- | --- | --- | --- | --- | --- | --- |
| – | – | – | – | – | – | – | – | – | – | Cc1cccc(Nc2ccccc2C(=O)O)c1C [compound 1, Mefenamic acid, reference compound] | 0.5 | 5.2 | IC50 (ovine COX-1): 0.12 µM; inhibition plateau COX-1 (ovine COX-1; concentration range between 1 and 100 μM): around 60%; inhibition at 100 µM (ovine COX-1; read-out: % inhibition @ 100 μM COX-1): 59%; IC50 COX-2 (human COX-2): no IC50 value could be determined; inhibition at 100 µM (human COX-2; read-out: % inhibition @ 100 μM COX-2): 20%; IC50 (CT26 [1]; Mus musculus, CT26, 72 h): 114 ± 4.2 µM; IC50 (CT26 [2]; Mus musculus, CT26, 72 h): 163 ± 2 µM; IC50 (HT29 [3]; Homo sapiens, HT-29, 72 h): > 200 µM; IC50 (HT29 [4]; Homo sapiens, HT-29, 72 h): > 200 µM; IC50 (SW480 [5]; Homo sapiens, SW480, 72 h): 104 ± 6.4 µM; IC50 (SW480 [6]; Homo sapiens, SW480, 72 h): 120 ± 6.1 µM; IC50 (HCT116 [7]; Homo sapiens, HCT-116, 72 h): 96.2 ± 7.9 µM; IC50 (HCT116 [8]; Homo sapiens, HCT-116, 72 h): 101 ± 6.5 µM; IC50 (COX-1): 1.94 µM; IC50 [11]: ~20 µM |
| 61.6 ± 0.1 | 93.3 ± 5.7 | 183 ± 3.7 | > 200 | 77.6 ± 0.1 | 75.6 ± 4 | 74.6 ± 4.8 | 83.6 ± 3.8 | – | – | N-(1,2-Dicarba-closo-dodecaboran-9-yl)-2-benzoic acid [2c] | – | – | – |
| 38.3 ± 0.4 | 47.2 ± 2.3 | 45.6 ± 2.7 | > 200 | 39 ± 1.2 | 24 ± 0.8 | 34.4 ± 1.8 | 35.5 ± 3.1 | 32 | 28 | N-(1,2-Dicarba-closo-dodecaboran-9-yl)-2-benzonitrile [2b] | 1.1 | 3.2 | cell division rate vs untreated cells (HCT116 cells [12]): remarkably lower; cell division rate vs untreated cells (SW480 cells [13]): remarkably lower; ROS/RNS production (HCT116 cells [14]): increased; ROS/RNS production (SW480 cells [15]): increased |
| 76.5 ± 2.8 | 160 ± 6.6 | 184 ± 4.5 | > 200 | 90.6 ± 3.3 | 117 ± 7.9 | 93.2 ± 7.6 | 147 ± 8.6 | 11 | – | N-(1,7-Dicarba-closo-dodecaboran-9-yl)-2-benzoic acid [3c] | – | – | – |
| 22.4 ± 1.7 | 37.4 ± 1.2 | 46.4 ± 2.9 | 116 ± 2.2 | 23.8 ± 2.1 | 24.9 ± 1.8 | 28.2 ± 1.8 | 31.8 ± 2.3 | 22 | 13 | N-(1,7-Dicarba-closo-dodecaboran-9-yl)-2-benzonitrile [3b] | 5.6 | 6.8 | cell division rate vs untreated cells (HCT116 cells [12]): remarkably lower; cell division rate vs untreated cells (SW480 cells [13]): remarkably lower |
| 72.6 ± 4.5 | 137 ± 3.1 | 165 ± 0.3 | > 200 | 77.8 ± 0.4 | 76.4 ± 3.5 | 67.6 ± 1.3 | 77.4 ± 3.4 | 7 | – | N-(1,12-Dicarba-closo-dodecaboran-2-yl)-2-benzoic acid [4c] | – | – | – |
| > 200 | > 200 | > 200 | > 200 | > 200 | > 200 | > 200 | > 200 | 12 | – | N-(1,12-Dicarba-closo-dodecaboran-2-yl)-2-benzonitrile [4b] | – | – | – |
| 167 ± 8.8 | 150 ± 4.9 | 141 ± 7.8 | 182 ± 1.7 | 121 ± 4.5 | 84 ± 3.3 | 129 ± 10 | 115 ± 6 | 83 | 76 | Sodium rac-[N-(7,8-dicarba-closo-dodecaboran-6-yl)-2-benzonitrile] [compound 5] | – | – | IC50 (ovine COX-1; read-out: IC50 COX-1, no BSA): 40 µM; IC50 (human COX-2; read-out: IC50 COX-2, no BSA): 33 µM |
